From ChEMBL document CHEMBL1144927, “Discovery of a novel and highly potent noncompetitive AMPA receptor antagonist” (2003) come the findings set out here.

The structures appear in SMILES notation. Bounds are passed on as bounds.

A short description of assay [1]: Anticonvulsant activity against audiogenic seizures in DBA/2 mice 30 min after intraperitoneal administration (tonic phase). The assay is classed as functional. Particulars: Mus musculus, ip, 0.5 h. In outline:
(§1)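 DBA/2 mice, genetically susceptible to sound-induced seizures (8-12 g, 22-25 days old, either sex), were dosed ip in groups of 10 with vehicle or each dose. Dosing solution was freshly prepared in 50% DMSO/50% sterile 0.9% saline. Mice received auditory stimulation 30 min later and were scored for latency and incidence of seizure phases. ED50 per phase was fitted by Litchfield-Wilcoxon, with 95% confidence limits.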

A short description of assay [2]: Anticonvulsant activity against audiogenic seizures in DBA/2 mice 30 min after intraperitoneal administration (clonic phase). The assay is classed as functional. As to conditions: Mus musculus, ip, 0.5 h. In a few lines:
as §1

As to `COc1cc2c(cc1OC)C(c1ccc(N)cc1)N(C(C)=O)CC2` (stereo not given), the median effective dose (ED50) in assay [1] came out at 21.1 µmol/kg; in assay [2], 32.1 µmol/kg.
The matching figures for `COc1cc2c(cc1OC)C(c1ccc(Br)cc1)N(C(C)=O)CC2` (stereo not given): 16.5 µmol/kg and 43.1 µmol/kg.
`COc1cc2c(cc1OC)C(c1ccc(F)cc1)N(C(C)=O)CC2` (stereo not given): the ED50 in assay [1] stood at 18 µmol/kg; in assay [2], 36.8 µmol/kg.
The like results for `COc1cc2c(cc1OC)C(c1ccc(Cl)cc1)N(C(C)=O)CC2` (stereo not given) were, in that order, 2.4 µmol/kg and 4.2 µmol/kg.
As to `COc1cc2c(cc1OC)C(c1ccc(N)cc1)=NNC(=O)C2`, it took a dose of 15 µmol/kg to reach the 50% effect level in assay [2] (ED50).
For `COc1cc2c(cc1OC)C(c1ccc([N+](=O)[O-])cc1)N(C(C)=O)CC2` (stereo not given), the ED50 in assay [1] and in assay [2] was greater than 100 µmol/kg each time.
Consider `COc1cc2c(cc1OC)C(c1ccccc1)N(C(C)=O)CC2` (stereo not given), for which the 50% effective dose (ED50) in assay [1] is 37.7 µmol/kg; in assay [2], 53.5 µmol/kg.
The like results for `CC(=O)N1N=C(c2ccc(N)cc2)c2cc3c(cc2C[C@H]1C)OCO3` [TALAMPANEL] were, in that order, 9.7 µmol/kg and 13.4 µmol/kg.

What is called ED50 is the midpoint of the dose-response relation. A higher ED50 goes with weaker potency.
